# Source: ChEMBL document CHEMBL4823291, “Discovery of 5,6,7,8-tetrahydropyrido[3,4-d]pyrimidine derivatives as novel selective Axl inhibitors” (Bioorg Med Chem Lett, 2021)
# How the values were obtained:
# [1] = Permeability of compound by PAMPA assay; type: ADME; settings: read-out: permeability
# CYP2C9 = CYP2C9 (Homo sapiens, UniProt P11712); experiment: Time dependent inhibition of CYP2C9 in human liver microsomes assessed as enzyme remaining activity using cocktail of probe CYP as substrate at 50 uM; type: ADME; settings: probe cocktail of CYP probe substrates, read-out: Activity
# Sequence of CYP2C9 (P11712 whole entry): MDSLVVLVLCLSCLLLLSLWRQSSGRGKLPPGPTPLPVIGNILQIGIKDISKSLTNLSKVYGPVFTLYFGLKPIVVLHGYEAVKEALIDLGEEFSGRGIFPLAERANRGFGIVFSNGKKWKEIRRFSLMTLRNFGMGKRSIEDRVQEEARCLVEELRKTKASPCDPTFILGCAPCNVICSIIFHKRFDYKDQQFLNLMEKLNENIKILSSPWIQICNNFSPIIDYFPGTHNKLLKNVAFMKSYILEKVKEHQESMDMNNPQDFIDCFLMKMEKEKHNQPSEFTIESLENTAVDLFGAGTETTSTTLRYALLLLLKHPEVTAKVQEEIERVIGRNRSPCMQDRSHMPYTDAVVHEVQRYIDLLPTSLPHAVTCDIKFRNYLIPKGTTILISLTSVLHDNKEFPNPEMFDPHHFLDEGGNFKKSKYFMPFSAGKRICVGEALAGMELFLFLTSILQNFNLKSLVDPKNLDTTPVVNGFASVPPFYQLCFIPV
# Method in brief: (§1)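 Time-dependent CYP inhibition in human liver microsomes, with test compound at 50 µM and a cocktail of probe CYP substrates.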
# CYP2C8 = target: T1, CYP2C8 (Homo sapiens, UniProt P10632); experiment: Time dependent inhibition of CYP2C8 in human liver microsomes assessed as enzyme remaining activity using cocktail of probe CYP as substrate at 50 uM; type: ADME; settings: probe cocktail of CYP probe substrates, read-out: Activity; method in brief: as §1
# T1 sequence (P10632 whole entry): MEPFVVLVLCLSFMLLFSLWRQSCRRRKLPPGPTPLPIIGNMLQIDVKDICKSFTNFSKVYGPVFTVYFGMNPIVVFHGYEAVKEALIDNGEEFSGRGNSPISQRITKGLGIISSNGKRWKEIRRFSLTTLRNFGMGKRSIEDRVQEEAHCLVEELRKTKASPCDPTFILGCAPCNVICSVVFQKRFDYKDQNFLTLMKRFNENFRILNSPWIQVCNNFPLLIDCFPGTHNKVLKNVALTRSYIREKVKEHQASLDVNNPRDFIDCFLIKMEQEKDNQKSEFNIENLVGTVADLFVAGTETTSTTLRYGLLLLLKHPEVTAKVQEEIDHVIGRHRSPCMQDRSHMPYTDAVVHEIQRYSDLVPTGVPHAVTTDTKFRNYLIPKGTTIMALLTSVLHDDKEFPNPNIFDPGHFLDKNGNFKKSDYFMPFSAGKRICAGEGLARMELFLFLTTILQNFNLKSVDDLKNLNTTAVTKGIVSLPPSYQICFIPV
# CYP2C19 = CYP2C19 (Homo sapiens, UniProt P33261); experiment: Time dependent inhibition of CYP2C19 in human liver microsomes assessed as enzyme remaining activity using cocktail of probe CYP as substrate at 50 uM; type: ADME; settings: probe cocktail of CYP probe substrates, read-out: Activity; method in brief: as §1
# Sequence of CYP2C19 (P33261 whole entry): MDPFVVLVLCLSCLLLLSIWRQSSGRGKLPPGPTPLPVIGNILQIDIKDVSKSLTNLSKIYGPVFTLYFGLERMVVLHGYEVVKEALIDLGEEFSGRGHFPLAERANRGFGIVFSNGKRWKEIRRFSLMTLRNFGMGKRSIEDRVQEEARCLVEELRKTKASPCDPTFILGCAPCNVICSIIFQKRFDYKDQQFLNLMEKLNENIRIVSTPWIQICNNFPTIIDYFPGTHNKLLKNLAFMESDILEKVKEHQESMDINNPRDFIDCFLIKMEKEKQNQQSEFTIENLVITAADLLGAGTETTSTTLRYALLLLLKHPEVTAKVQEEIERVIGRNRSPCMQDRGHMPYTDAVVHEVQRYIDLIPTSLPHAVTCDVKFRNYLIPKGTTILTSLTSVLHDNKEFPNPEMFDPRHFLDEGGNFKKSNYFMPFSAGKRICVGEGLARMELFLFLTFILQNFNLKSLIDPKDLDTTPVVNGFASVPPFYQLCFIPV
# BaF3 = experiment: Ratio of IC50 for Mer in mouse BaF3 cells to IC50 for Axl in mouse BaF3 cells; type: cell-based
# [2] = target: T2, Tyrosine-protein kinase Mer (Homo sapiens, UniProt Q12866); experiment: Inhibition of Mer (unknown origin) by cell free assay
# T2 sequence (Q12866 whole entry): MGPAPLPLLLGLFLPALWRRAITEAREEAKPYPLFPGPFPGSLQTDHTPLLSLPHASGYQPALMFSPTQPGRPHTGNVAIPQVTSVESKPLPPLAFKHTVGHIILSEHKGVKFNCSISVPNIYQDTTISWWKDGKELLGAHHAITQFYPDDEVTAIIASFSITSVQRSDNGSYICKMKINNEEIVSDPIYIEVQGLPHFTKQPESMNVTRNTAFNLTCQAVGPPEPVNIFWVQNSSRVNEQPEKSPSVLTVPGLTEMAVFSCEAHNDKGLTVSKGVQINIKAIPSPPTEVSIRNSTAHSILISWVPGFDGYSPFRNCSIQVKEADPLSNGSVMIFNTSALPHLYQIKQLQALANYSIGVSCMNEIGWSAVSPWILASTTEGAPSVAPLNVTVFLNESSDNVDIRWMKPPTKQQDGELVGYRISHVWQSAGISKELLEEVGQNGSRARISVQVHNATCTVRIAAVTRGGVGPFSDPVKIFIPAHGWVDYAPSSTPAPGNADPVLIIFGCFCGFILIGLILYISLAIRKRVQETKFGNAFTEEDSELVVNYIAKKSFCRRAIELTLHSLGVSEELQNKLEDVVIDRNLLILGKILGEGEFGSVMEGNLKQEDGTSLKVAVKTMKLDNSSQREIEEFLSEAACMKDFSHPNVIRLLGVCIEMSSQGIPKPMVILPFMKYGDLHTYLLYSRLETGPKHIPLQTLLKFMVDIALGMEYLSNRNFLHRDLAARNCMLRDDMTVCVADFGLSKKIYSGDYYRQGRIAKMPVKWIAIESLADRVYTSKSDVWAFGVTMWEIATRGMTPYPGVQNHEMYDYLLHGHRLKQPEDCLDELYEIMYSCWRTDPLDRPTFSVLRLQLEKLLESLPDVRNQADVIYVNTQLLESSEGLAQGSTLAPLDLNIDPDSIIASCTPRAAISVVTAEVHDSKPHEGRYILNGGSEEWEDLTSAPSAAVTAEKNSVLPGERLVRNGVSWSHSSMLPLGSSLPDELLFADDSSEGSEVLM
# [3] = target: T3, Tyrosine-protein kinase receptor UFO (Homo sapiens, UniProt P30530); experiment: Inhibition of Axl (unknown origin) by cell free assay
# T3 sequence (P30530 whole entry): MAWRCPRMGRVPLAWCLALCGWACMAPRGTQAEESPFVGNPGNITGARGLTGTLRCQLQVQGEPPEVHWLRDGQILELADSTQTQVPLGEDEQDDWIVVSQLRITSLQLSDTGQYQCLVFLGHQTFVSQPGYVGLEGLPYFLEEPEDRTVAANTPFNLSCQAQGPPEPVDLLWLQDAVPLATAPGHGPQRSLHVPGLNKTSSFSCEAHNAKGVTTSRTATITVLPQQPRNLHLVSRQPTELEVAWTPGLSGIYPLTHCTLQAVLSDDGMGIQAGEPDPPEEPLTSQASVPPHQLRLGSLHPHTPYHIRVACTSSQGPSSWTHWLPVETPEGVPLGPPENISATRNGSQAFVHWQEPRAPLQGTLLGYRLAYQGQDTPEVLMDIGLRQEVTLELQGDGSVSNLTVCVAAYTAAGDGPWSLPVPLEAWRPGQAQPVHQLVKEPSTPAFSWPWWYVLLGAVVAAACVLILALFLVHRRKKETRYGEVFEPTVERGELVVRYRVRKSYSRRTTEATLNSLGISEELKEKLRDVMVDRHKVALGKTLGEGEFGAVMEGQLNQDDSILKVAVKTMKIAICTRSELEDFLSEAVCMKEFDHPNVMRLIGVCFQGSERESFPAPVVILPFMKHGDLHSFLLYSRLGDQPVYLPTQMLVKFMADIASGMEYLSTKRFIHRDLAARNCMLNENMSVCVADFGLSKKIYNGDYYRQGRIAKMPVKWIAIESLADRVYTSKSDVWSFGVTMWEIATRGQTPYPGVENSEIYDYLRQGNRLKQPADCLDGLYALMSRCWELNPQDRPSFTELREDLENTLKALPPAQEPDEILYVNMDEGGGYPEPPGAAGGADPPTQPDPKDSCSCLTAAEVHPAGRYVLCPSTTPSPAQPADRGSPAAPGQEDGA
# [4] = Cmax in CAnN.Cg-Foxnlnu/CrlCrlj mouse plasma at 25 mg/kg, po single dose measured up to 24 hrs by liquid chromatography tandem mass spectrometry; type: ADME, organism-based; design: route oral, dose 25 mg/kg, time <=24
# [5] = Metabolic stability in human liver microsomes assessed as residual ratio at 0.1 uM for 30 mins; type: ADME, Microsome; settings: read-out: Stabilty
# Method in brief: (§2)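 Compound incubated at 0.1 µM for 30 min with human or mouse liver microsomes. Residual ratio of parent determined afterwards.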
# [6] = Metabolic stability in mouse liver microsomes assessed as residual ratio at 0.1 uM for 30 mins; type: ADME, Microsome; settings: read-out: Stabilty; method in brief: as §2
# [7] = Cmax in CAnN.Cg-Foxnlnu/CrlCrlj mouse plasma at 100 mg/kg, po single dose measured up to 24 hrs by liquid chromatography tandem mass spectrometry; type: ADME, organism-based; design: route oral, dose 100 mg/kg, time <=24
smiles,measurement,setting,value
Cc1ccc(-n2c(=O)c(C(=O)Nc3ccc(Oc4ncnc5c4CCN(CC4CCN(C)CC4)C5)c(F)c3)cn(C3CCCC3)c2=O)nc1,Papp,[1],0.91 ×10⁻⁶ cm/s
same,activity at 50 µM,CYP2C9,87%
same,activity at 50 µM,CYP2C8,84%
same,activity at 50 µM,CYP2C19,89%
same,Ratio IC50,BaF3,6.4
same,IC50,[2],190 nM
same,IC50,[3],5.2 nM
same,Cmax,[4],2340 ng/mL
same,"remaining at 0.5 h, 0.1 µM",[5],99%
same,"remaining at 0.5 h, 0.1 µM",[6],66.3%
same,Cmax,[7],10900 ng/mL
